Source: ChEMBL document CHEMBL2331234, “Novel analgesic/anti-inflammatory agents: 1,5-diarylpyrrole nitrooxyalkyl ethers and related compounds as cyclooxygenase-2 inhibiting nitric oxide donors” (J Med Chem, 2013)
The source made the active and inactive calls. The calls are words filed in the database; no cut-off is given here.

Experiments:
Rattus norvegicus [1] = test: Antiinflammatory activity in Sprague-Dawley/Wistar rat assessed as decrease in carrageenan-induced paw edema at 10 mg/kg, po administered 3 hrs 30 mins after carrageenan-challenge measured after 60 mins (reference value: 2.48 +/- 0.06 mL); type: functional
Rattus norvegicus [2] = test: Antiinflammatory activity in Sprague-Dawley/Wistar rat assessed as decrease in carrageenan-induced hyperalgesia at 10 mg/kg, po administered 4 hrs after carrageenan-challenge measured after 120 mins (reference value: 31.4 +/- 3.7 g); type: functional
Rattus norvegicus [3] = test: Antiinflammatory activity in Sprague-Dawley/Wistar rat assessed as decrease in carrageenan-induced hyperalgesia at 3 mg/kg, po administered 4 hrs after carrageenan-challenge measured after 120 mins (reference value: 31.4 +/- 3.7 g); type: functional
Rattus norvegicus [4] = test: Antiinflammatory activity in Sprague-Dawley/Wistar rat assessed as decrease in carrageenan-induced hyperalgesia at 3 mg/kg, po administered 4 hrs after carrageenan-challenge measured after 60 mins (reference value: 33.9 +/- 3.7 g); type: functional
Mus musculus = test: Antinociceptive activity in po dosed Swiss albino mouse assessed as reduction in number of acetic acid-induced writhing counted 5 mins after acetic acid challenge counted for 10 mins; type: functional; conditions: read-out: MED
How it was run: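 Male Swiss albino mice (23-25 g) dosed orally, then given 0.6% acetic acid (10 mL/kg) ip. Stretching movements counted for 10 min, starting 5 min after the acetic acid. Control group received CMC. At least 7 mice/group; mean ± SEM, ANOVA with Fisher's PLSD.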

Rattus norvegicus [5] = test: Antiinflammatory activity in Sprague-Dawley/Wistar rat assessed as decrease in carrageenan-induced hyperalgesia at 10 mg/kg, po administered 4 hrs after carrageenan-challenge measured after 30 mins (reference value: 34.8 +/- 3.0 g); type: functional
Rattus norvegicus [6] = test: Antiinflammatory activity in Sprague-Dawley/Wistar rat assessed as decrease in carrageenan-induced paw edema at 3 mg/kg, po administered 3 hrs 30 mins after carrageenan-challenge measured after 60 mins (reference value: 2.48 +/- 0.06 mL); type: functional
Rattus norvegicus [7] = test: Antiinflammatory activity in Sprague-Dawley/Wistar rat assessed as decrease in carrageenan-induced hyperalgesia at 3 mg/kg, po administered 4 hrs after carrageenan-challenge measured after 30 mins (reference value: 34.8 +/- 3.0 g); type: functional
Rattus norvegicus [8] = test: Antiinflammatory activity in Sprague-Dawley/Wistar rat assessed as decrease in carrageenan-induced hyperalgesia at 10 mg/kg, po administered 4 hrs after carrageenan-challenge measured after 60 mins (reference value: 33.9 +/- 3.7 g); type: functional
[9] = (§1) Inhibition of interleukin 1 beta-induced glycosaminoglycan release in bovine articular cartilage of metacarpophalangeal joints of feet treated 48 hrs after interleukin 1beta-challenge by DMB colorimetric assay; type: functional, Bos taurus
How it was run: (§2)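 Bovine metacarpophalangeal cartilage slices (about 100 mg per well) were cultured in serum-free DMEM at 37 °C, 5% CO2, with medium changed on days 1 and 2. On day 3 the slices were challenged with IL-1β 30 ng/mL plus compound for 48 h. GAG release was measured by the DMB (Farndale) assay and expressed as % of IL-1β alone, n = 3. EC50 is given with 95% CI.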

Bos taurus = species: Bos taurus; test: as §1; type: functional; how it was run: as §2
Rattus norvegicus [10] = test: Antiinflammatory activity in Sprague-Dawley/Wistar rat assessed as decrease in carrageenan-induced paw edema at 40 mg/kg, po administered 3 hrs 30 mins after carrageenan-challenge measured after 60 mins (reference value: 2.48 +/- 0.06 mL); type: functional
Rattus norvegicus [11] = test: Antiinflammatory activity in Sprague-Dawley/Wistar rat assessed as decrease in carrageenan-induced hyperalgesia at 40 mg/kg, po administered 4 hrs after carrageenan-challenge measured after 120 mins (reference value: 31.4 +/- 3.7 g); type: functional
Rattus norvegicus [12] = test: Antiinflammatory activity in Sprague-Dawley/Wistar rat assessed as decrease in carrageenan-induced hyperalgesia at 20 mg/kg, po administered 4 hrs after carrageenan-challenge measured after 120 mins (reference value: 31.4 +/- 3.7 g); type: functional
Rattus norvegicus [13] = test: Antiinflammatory activity in Sprague-Dawley/Wistar rat assessed as decrease in carrageenan-induced hyperalgesia at 20 mg/kg, po administered 4 hrs after carrageenan-challenge measured after 60 mins (reference value: 33.9 +/- 3.7 g); type: functional
[14] = molecular target: T1, Prostaglandin G/H synthase 1 (Mus musculus, UniProt P22437); test: Inhibition of arachidonic acid-induced COX1 activity in mouse J774 cells assessed as decrease in PGE2 levels incubated for 15 mins prior to arachidonic acid-challenge measured after 30 mins by RIA; type: cell-based
T1 sequence (P22437 whole entry): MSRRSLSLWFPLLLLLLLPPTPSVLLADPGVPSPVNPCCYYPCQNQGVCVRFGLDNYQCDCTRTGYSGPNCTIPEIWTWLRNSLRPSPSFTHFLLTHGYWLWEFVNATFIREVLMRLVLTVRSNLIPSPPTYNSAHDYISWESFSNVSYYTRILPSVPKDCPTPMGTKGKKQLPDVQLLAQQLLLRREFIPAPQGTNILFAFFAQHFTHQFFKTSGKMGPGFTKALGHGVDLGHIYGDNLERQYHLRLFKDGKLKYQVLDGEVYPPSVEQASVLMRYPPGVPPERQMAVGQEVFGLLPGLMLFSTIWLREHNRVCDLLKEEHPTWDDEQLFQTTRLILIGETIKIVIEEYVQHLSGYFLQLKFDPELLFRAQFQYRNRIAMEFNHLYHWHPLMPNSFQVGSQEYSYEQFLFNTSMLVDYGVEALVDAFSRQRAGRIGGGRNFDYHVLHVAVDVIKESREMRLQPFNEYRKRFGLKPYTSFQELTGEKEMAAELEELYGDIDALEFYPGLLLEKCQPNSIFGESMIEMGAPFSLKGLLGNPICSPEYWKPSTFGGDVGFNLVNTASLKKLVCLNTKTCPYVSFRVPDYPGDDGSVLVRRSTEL
How it was run: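 Cells were in DMEM with 10% FBS and adhered for 2 h at 37 °C. They were pretreated with compound (10 µM; 0.1-1 µM where inhibition exceeded 50%) for 15 min, then given 15 µM arachidonic acid for 30 min at 37 °C. Supernatant PGE2 was measured by RIA. Triplicate wells were used and the mean of three experiments reported. IC50 came from a variable-slope sigmoidal fit.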

Rattus norvegicus [15] = test: Antiinflammatory activity in Sprague-Dawley/Wistar rat assessed as decrease in carrageenan-induced hyperalgesia at 40 mg/kg, po administered 4 hrs after carrageenan-challenge measured after 30 mins (reference value: 34.8 +/- 3.0 g); type: functional
Rattus norvegicus [16] = test: Antiinflammatory activity in Sprague-Dawley/Wistar rat assessed as decrease in carrageenan-induced hyperalgesia at 40 mg/kg, po administered 4 hrs after carrageenan-challenge measured after 60 mins (reference value: 33.9 +/- 3.7 g); type: functional
Rattus norvegicus [17] = test: Antiinflammatory activity in Sprague-Dawley/Wistar rat assessed as decrease in carrageenan-induced hyperalgesia at 20 mg/kg, po administered 4 hrs after carrageenan-challenge measured after 30 mins (reference value: 34.8 +/- 3.0 g); type: functional
[18] = molecular target: T2, Prostaglandin G/H synthase 2 (Homo sapiens) (UniProt P35354); test: Inhibition of COX2 in human whole blood assessed as reduction in LPS-induced PGE2 generation pre-treated prior to LPS-challenge
T2 sequence (whole entry): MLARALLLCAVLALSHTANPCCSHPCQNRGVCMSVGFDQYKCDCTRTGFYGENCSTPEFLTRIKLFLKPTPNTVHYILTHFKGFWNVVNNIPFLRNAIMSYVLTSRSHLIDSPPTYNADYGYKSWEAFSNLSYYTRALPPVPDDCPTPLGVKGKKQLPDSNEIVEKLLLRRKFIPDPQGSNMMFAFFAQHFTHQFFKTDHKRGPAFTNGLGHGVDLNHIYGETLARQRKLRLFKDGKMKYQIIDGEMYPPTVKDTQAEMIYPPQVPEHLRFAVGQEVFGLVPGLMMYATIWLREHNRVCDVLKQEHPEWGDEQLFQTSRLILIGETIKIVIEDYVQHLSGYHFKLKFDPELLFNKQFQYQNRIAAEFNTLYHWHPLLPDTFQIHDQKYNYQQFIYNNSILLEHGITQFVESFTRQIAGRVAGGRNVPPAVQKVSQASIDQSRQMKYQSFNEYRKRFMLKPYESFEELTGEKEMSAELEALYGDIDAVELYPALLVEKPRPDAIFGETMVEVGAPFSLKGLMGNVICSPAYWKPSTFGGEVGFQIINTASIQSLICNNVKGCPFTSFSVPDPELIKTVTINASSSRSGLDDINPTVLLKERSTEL
How it was run: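 Heparinized whole blood came from three healthy volunteers pretreated with aspirin 300 mg 48 h before sampling to suppress platelet COX-1. Compounds in DMSO were added at 0.1-300 µM final. Blood was incubated with LPS 10 µg/mL for 24 h at 37 °C. Plasma PGE2 was measured by RIA.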

Rattus norvegicus [19] = test: Antiinflammatory activity in Sprague-Dawley/Wistar osteoarthritis model rat assessed as decrease in monoiodoacetate-induced hyperalgesia at 20 mg/kg, po bid for 14 days administered from day of monoiodoacetate-challenge followed by additional compound treatment after 30 mins […] by paw pressure test (reference value: 30.4 +/- 3.1 g); type: functional
[20] = molecular target: Prostaglandin G/H synthase 1 (Homo sapiens, UniProt P23219); test: Inhibition of COX1 in human whole blood assessed as reduction in TXB2 generation
How it was run: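 Clotting assay in whole blood from three healthy volunteers with no NSAID for 2 weeks. Compounds in DMSO were added at 0.1-300 µM final. Blood clotted in glass tubes at 37 °C for 1 h. Serum TXB2 was measured by RIA as a reflection of platelet COX-1 activity driven by endogenous thrombin.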

Rattus norvegicus [21] = test: Antiinflammatory activity in Sprague-Dawley/Wistar rat assessed as decrease in carrageenan-induced paw edema at 20 mg/kg, po administered 3 hrs 30 mins after carrageenan-challenge measured after 60 mins (reference value: 2.48 +/- 0.06 mL); type: functional
Aorta = test: Vasorelaxant activity in Wistar rat endothelium-removed thoracic aortic rings assessed as reduction of KCl-induced vasoconstriction at 0.001 uM to 10 uM treated after KCl-challenge relative to control; type: functional
How it was run: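 Thoracic aortic rings from male Wistar rats (250-350 g), endothelium removed by rubbing; removal confirmed as <10% relaxation to ACh 10 µM in KCl 30 mM-contracted rings. Rings contracted with KCl 30 mM; at plateau, 3-fold increasing compound concentrations (1 nM-10 µM) added. Isometric tension recorded. Emax given as % of KCl tone; pIC50 as -log molar concentration halving that tone. 6-10 experiments; also run with ODQ 1 µM.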

Rattus norvegicus [22] = test: Antiinflammatory activity in Sprague-Dawley/Wistar osteoarthritis model rat assessed as decrease in monoiodoacetate-induced hyperalgesia at 20 mg/kg, po bid for 14 days administered from day of monoiodoacetate-challenge […] post by paw pressure test (reference value: 32.6 +/- 2.9 g); type: functional

Prostaglandin G/H synthase 1 (Homo sapiens, UniProt P23219), sequence (P23219 whole entry): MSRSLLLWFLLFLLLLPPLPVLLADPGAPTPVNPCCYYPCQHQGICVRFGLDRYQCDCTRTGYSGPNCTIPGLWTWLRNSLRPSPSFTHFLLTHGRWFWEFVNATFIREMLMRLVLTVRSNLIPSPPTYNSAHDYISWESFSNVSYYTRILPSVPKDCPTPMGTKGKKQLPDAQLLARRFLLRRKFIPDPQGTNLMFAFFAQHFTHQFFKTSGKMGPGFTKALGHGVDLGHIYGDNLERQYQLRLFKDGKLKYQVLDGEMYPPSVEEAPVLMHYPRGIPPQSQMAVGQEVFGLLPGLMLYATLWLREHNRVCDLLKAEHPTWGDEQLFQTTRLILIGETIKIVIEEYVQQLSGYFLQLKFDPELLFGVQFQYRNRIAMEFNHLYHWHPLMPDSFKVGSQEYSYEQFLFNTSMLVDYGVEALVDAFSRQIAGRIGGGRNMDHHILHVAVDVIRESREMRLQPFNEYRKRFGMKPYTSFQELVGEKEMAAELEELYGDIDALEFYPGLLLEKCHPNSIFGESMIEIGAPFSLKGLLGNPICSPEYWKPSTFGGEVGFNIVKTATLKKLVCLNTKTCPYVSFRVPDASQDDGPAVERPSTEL

Work on `Cc1ccc(-c2cc(C(F)(F)F)nn2-c2ccc(S(N)(=O)=O)cc2)cc1` [CELECOXIB] yielded an Activity (Rattus norvegicus [1]) of 1.45 mL, an Activity (Rattus norvegicus [2]) of 39.8 g and an Activity (Rattus norvegicus [3]) of 40.7 g. The Activity (Rattus norvegicus [4]) was 41.6 g, the minimal effective dose (Mus musculus) was 3 mg/kg and the Activity (Rattus norvegicus [5]) was 52.9 g. The Activity (Rattus norvegicus [6]) was 2.35 mL, the Activity (Rattus norvegicus [7]) was 44.3 g and the Activity (Rattus norvegicus [8]) was 48.3 g.

For `Cc1c(CCOCCO)cc(-c2ccc(S(C)(=O)=O)cc2)n1-c1ccc(F)cc1`, the IC50 [9] was 33 µM, the inhibition (Bos taurus) was “Dose-dependent effect” and the Activity (Rattus norvegicus [10]) was 1.95 mL. The Activity (Rattus norvegicus [11]) was 47.6 g, the Activity (Rattus norvegicus [12]) was 38.3 g and the Activity (Rattus norvegicus [13]) was 38.7 g. It also gave an IC50 [14] greater than 10 µM, an Activity (Rattus norvegicus [15]) of 57.2 g and an Activity (Rattus norvegicus [16]) of 58.3 g. For the same compound, the Activity (Rattus norvegicus [17]) was 46.8 g, the IC80 [18] was 2.31 µM and the inhibition [18] was “Dose-dependent effect”. It also gave a minimal effective dose (Mus musculus) of 40 mg/kg, an Activity (Rattus norvegicus [19]) of 51.2 g and an IC50 [20] of 20 µM. The IC80 [20] was 37.1 µM, the inhibition [20] was “Dose-dependent effect” and the Activity (Rattus norvegicus [21]) was 2.01 mL. The Emax (Aorta) was “inactive” and the Activity (Rattus norvegicus [22]) was 49.7 g.
